Only some compounds are listed: those with a hit (about 3.6% of all), similar ones and a draw of the others.
PAFAH1B3 FP inh: inhibitors of human PAFAH1B3. Q15102. inhibition, % at 3.39 µM. 340,000 compounds, 0.28% hits. recombinant PAFAH1B3, FP-rhodamine probe, fluorescence polarization. AID 492972;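 active means inhibition above the screen-wide average of all tested compounds plus 3 SD, cut at about 25% in these data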
Target sequence (Q15102 whole entry, looked up): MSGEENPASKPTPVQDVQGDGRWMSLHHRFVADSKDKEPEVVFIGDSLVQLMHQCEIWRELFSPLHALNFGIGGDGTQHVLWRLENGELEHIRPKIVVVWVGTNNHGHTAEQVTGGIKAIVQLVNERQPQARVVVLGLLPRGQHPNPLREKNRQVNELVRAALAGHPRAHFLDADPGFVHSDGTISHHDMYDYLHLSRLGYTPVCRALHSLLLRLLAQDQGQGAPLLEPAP
IMP-1 inhibitor: blocks Pseudomonas aeruginosa IMP-1 metallo-beta-lactamase | purified IMP-1, nitrocefin hydrolysis, epi-absorbance fluorescence | inhibition, % at 5.6 µM | 290,000 compounds, 0.45% hits;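 active means inhibition above the mean plus 3 SD of all compounds in the same screening run, cut at about 4.5% in these data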
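System: purified IMP-1 / Input: IMP-1 dispensed at 0.2 nM / Medium: 50 mM HEPES pH 7.1, 50 µM ZnSO4, 0.05% Brij 35 / Timing: 15 min enzyme–compound preincubation, then 25 min nitrocefin reaction, 25 °C / Technique: plate fluorescence quenching by hydrolysis product, ex 480/em 530 nm / Repeats: singlicate testing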
VIM-2 inh: inhibitors of Pseudomonas aeruginosa VIM-2 metallo-beta-lactamase. purified VIM-2, nitrocefin hydrolysis, epi-absorbance fluorescence. inhibition, % at 5.6 µM. 290,000 compounds, 0.89% hits. AID 1527;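 active means inhibition above the mean of all tested compounds plus 3 SD, cutoff set per screening run, cut at about 7.5% in these data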;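 further: red hydrolysis product quenches plate fluorescence so inhibitors raise well fluorescence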
PAFAH1B2 inh: blocks human PAF acetylhydrolase 1b catalytic subunit 2 | P68402 | recombinant PAFAH1B2, FP-rhodamine activity probe, fluorescence polarization | inhibition, % at 3.39 µM | 340,000 compounds, 1.2% hits | AID 492953;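 active means inhibition above the mean of all tested compounds plus 3 SD, cut at about 24% in these data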
pPAFAH FP inh: pPAFAH (human) enzyme inhibition. 330,000 compounds, 1.5% hits. recombinant pPAFAH, FP-rhodamine probe fluorescence polarization. inhibition, % at 3.39 µM;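 active means inhibition above the mean inhibition across the screen plus 3 SD, cut at about 25% in these data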;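 further: inhibitors block binding of the rhodamine activity-based probe so polarization drops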
Target sequence (Q13093 whole entry, looked up): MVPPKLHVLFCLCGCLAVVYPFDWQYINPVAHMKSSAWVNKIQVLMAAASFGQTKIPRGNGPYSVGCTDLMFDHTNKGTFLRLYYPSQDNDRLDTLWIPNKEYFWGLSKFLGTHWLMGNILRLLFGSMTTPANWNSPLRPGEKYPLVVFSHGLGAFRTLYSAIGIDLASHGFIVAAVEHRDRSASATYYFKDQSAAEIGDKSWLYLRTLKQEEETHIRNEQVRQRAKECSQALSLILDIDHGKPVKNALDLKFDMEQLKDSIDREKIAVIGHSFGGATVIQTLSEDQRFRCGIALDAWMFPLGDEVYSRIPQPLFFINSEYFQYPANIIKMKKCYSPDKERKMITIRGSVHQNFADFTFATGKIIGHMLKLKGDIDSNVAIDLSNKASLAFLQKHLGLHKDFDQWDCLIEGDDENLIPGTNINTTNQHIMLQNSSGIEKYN
PAFAH2 inh: inhibitors of human PAFAH2; AID 492956; Q99487; 340,000 compounds, 0.99% hits; inhibition, % at 3.39 µM; recombinant PAFAH2, FP-rhodamine activity probe, fluorescence polarization;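 active means inhibition above the mean over all tested compounds plus 3 SD, cut at about 30% in these data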;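 further: inhibitors block probe labeling of enzyme so polarization drops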
pPAFAH confirm: confirmation of human plasma PAF acetylhydrolase (pPAFAH) inhibitors. shares compounds with pPAFAH FP inh. recombinant pPAFAH, FP-Rh probe fluorescence polarization. inhibition, % at 3.39 µM. 2,300 compounds, 72% hits. AID 463230;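 active means mean inhibition of the triplicate above the hit cutoff set for the earlier primary screen, cut at about 25% in these data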
Numbers stand for hits; – = inactive; · = no result given.

SMILES	PAFAH1B3 FP inh	IMP-1 inhibitor	VIM-2 inh	PAFAH1B2 inh	pPAFAH FP inh	PAFAH2 inh	pPAFAH confirm
Cc1ccc(CSc2nnc(C)c(=O)[nH]2)cc1	–	–	–	–	–	–	·
O=C(CSCc1n[nH]c(=O)[nH]1)NCCOc1cccc(Oc2ccccc2)c1	–	–	–	–	36	–	–
CCc1noc(C)c1C(=O)N(CC)CC(=O)Nc1cc(Cl)ccc1C	–	·	·	–	–	–	·
COc1ccc(CN(C(=S)Nc2ccccc2)C2CC(=O)N(c3ccc(F)cc3)C2=O)cc1 (configuration not stated)	–	–	–	–	–	–	·
Nn1c(SCC(=O)Nc2nccs2)nnc1C1CC1	–	–	–	–	–	–	·
O=C(Nc1nc2ccsc2c(=O)s1)C1CCC1	·	–	–	·	36	·	–
COc1cc(NC(=O)C(C)N2CCN(C(=O)C3CC3)CC2)cc(OC)c1 (configuration not stated)	–	·	·	–	–	–	·
O=C(N/N=C/c1ccc(-c2ccc(S(=O)(=O)Nc3ncccn3)cc2)o1)c1cc2ccccc2cc1O	35	–	–	25	78	34	76
Cn1nc(N2CCN(S(=O)(=O)c3ccccc3)CC2)c(=O)n(C)c1=O	–	·	·	–	–	–	·
CN(C(=O)c1cccc(NC(=O)Cc2cccc(NC(=O)C3CCCN(C(=O)C4CCCC4)C3)c2)c1)C1CC1 (configuration not stated)	–	·	·	–	·	–	·
O=c1oc2ccccc2c(O)c1Cc1cc(Cl)c2cccnc2c1O	–	–	–	–	50	–	66
COc1ccccc1P(=O)(Cc1ccccc1[N+](=O)[O-])c1ccccc1 (configuration not stated)	–	–	–	–	–	–	·
COc1ccc(S(=O)(=O)N(C)C[C@H]2Oc3ccc(NC(=O)Cc4cn(C)c5ccccc45)cc3C(=O)N([C@@H](C)CO)C[C@@H]2C)cc1	–	·	·	–	–	–	·
O=C(CN1C(=O)CSC1=O)NCc1ccccc1	–	–	–	–	78	–	–
CC(=O)N(/N=C1\Sc2ccccc2C1=O)c1ccc(C)cc1C	–	–	–	–	–	–	·
Cc1ccc(NS(=O)(=O)c2c(C)ccc3nsnc23)c([N+](=O)[O-])c1	–	–	–	–	–	–	·
Cc1cc(O)c(C(=O)Nc2cccc(Cl)c2)c(=O)n1C	–	–	–	–	–	–	·
COc1cccc(NC(=O)CSc2nnc(-c3ccco3)c(-c3ccco3)n2)c1	–	–	–	–	41	–	–
S=c1[nH]nc(-c2ccc(Br)cc2)n1-c1ccc2c(c1)OCCO2	–	–	–	–	–	–	·
COc1cccc2[nH]c3c(N4CCCCC4)ncnc3c12	–	–	–	–	–	–	·
O=C(COC(=O)c1ccc2c(c1Cl)C(=O)c1ccccc1C2=O)NC1CC1	–	–	–	–	53.6	34.2	43.8
O=C(NN=C1CCN(Cc2ccccc2)CC1)c1cc2ccccc2cc1O	–	–	–	–	47	–	–
Nc1cc(=O)[nH]c(SCc2cccc3ccccc23)n1	–	–	–	–	–	–	·
CC1Nc2ncnc(N3CCN(c4ccccc4)CC3)c2N(Cc2ccc(Br)cc2)C1=O (configuration not stated)	–	·	·	–	–	–	·
NNC(=O)c1n[nH]c2c1CC(C1CCCCC1)CC2 (configuration not stated)	–	·	·	–	–	–	·
SMILES	PAFAH1B3 FP inh	IMP-1 inhibitor	VIM-2 inh	PAFAH1B2 inh	pPAFAH FP inh	PAFAH2 inh	pPAFAH confirm
O=S(=O)(c1ccc(F)cc1)N1CCN(C(=S)NC2CC2)CC1	–	·	·	–	–	–	·
O=C1CCCC2=C1C(c1ccncc1)c1c(nc(SCc3ccccc3Cl)[nH]c1=O)N2 (configuration not stated)	–	–	–	–	–	–	·
CCCCc1ccc(NC(=O)CSCc2cc(=O)[nH][nH]2)cc1	–	–	–	–	36	–	–
Nc1ccc(Nc2ccccc2)c(S(=O)(=O)O)c1	–	–	–	–	60	–	–
CN=c1scc(C)n1/N=C/c1ccc(O)c(O)c1O	–	–	–	–	60	–	–
Cc1cc2cc(CNS(=O)(=O)c3ccccc3)ccc2n1C	–	–	–	–	47.2	–	35.1
O=C(NN1C(=O)/C(=C/C=C/c2ccccc2)SC1=S)c1ccncc1	–	–	–	–	–	–	·
CCN(CC)c1ccc(N=Cc2ccc([N+](=O)[O-])o2)cc1	–	–	–	–	43	–	–
CCC(C)c1ccccc1NC(=O)COC(=O)c1ccc2[nH]c3c(c2c1)CCCC3 (configuration not stated)	–	–	–	–	38.5	71.2	29.1
CC(C(=O)N(C)C1CCCCC1)N1CCC(C(N)=O)CC1 (configuration not stated)	–	–	–	–	–	–	·
COc1ccc(N(C)S(=O)(=O)c2cccc(C(=O)OCC(=O)N3CC(C)CC(C)C3)c2)cc1 (configuration not stated)	–	·	·	–	–	–	·
O=C(O)CCCNc1cc(N2CCN(C(=O)c3ccco3)CC2)c2noc3c2c1C(=O)c1ccccc1-3	–	8.2	–	–	57	–	31
COC(=O)c1cc2oc(C)cc2n1CC(=O)N1CCCc2ccccc21	–	–	–	–	–	–	·
CCOc1ccc(-n2c(C)cc(/C=N/NC(=O)C(N)=O)c2C)cc1	–	–	–	–	–	–	·
CCC(Oc1ccccc1OC)C(=O)Nc1ccc2c(c1)OCO2 (configuration not stated)	–	–	–	–	–	–	·
N#CCC(=O)Nc1ncn(Cc2ccccc2Cl)n1	–	–	–	–	35	–	–
CCNc1ccc(C(=O)OCC(=O)NCc2ccc(C)cc2)cc1[N+](=O)[O-]	–	–	–	–	–	–	·
COc1ccc([C@@H]2CC=C(C(=O)O)[C@H](c3ccc(Br)cc3)N2S(=O)(=O)c2ccc(C)cc2)cc1OC	–	·	·	–	–	–	·
CCCCC(=O)NC(c1cccs1)c1cc(Cl)c2cccnc2c1O (configuration not stated)	–	–	–	–	45	–	32
O=C(NN1C(=O)/C(=C/C=C/c2ccco2)SC1=S)c1ccncc1	·	–	–	·	72	·	–
Cc1cc(C(=O)N/N=C2\CC(=O)c3ccccc32)c(C)n1-c1ccc(F)cc1	–	–	–	–	42.4	–	31.8
CCCCCn1c(=O)[nH]c2cc(C(=O)NCCc3ccc(OC)c(OC)c3)ccc2c1=O	–	–	–	–	–	–	·
